# Yeast eIF2B: eIF2B (yeast) activity modulation; 27,000 tested, 0.91% active; AID 688; inhibition, % at 25 µM (by protocol); S. cerevisiae eIF2B-epsilon R284H, GCN4-lacZ luminescence;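 active = mutant luminescence inhibited past about 50% while wild type luminescence and mutant growth stay under set limits, limit read from the data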
#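 Material – yeast eIF2B-epsilon R284H mutant carrying GCN4–beta-galactosidase fusion · Medium – YPD yeast growth medium · Compound – one concentration, 25 µM, 0.25% DMSO · Times – 16 h at 30 °C exposure · Signal – Beta-Glo luminescence plus absorbance at 595 nm · Read-out – % inhibition of reporter signal and growth versus controls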
# Yeast tox: Compounds toxic to wild-type S. cerevisiae growth; A595 turbidity, 16 h; growth inhibition, % at 25 µM (by protocol); 30,000 tested, 0.3% active; AID 685;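 active = mutant and wild-type yeast strains alike exhibit over 30% growth inhibition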;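 note: 0% = untreated cell controls and 100% = YPD media blanks without cells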
#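 System – wild-type and eIF2Bepsilon-R284H mutant S. cerevisiae, screened separately · Measured by – absorbance at 595 nm (turbidity) · Timing – 16 h compound exposure during growth at 30 °C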
# Active calls of the source: *; x = no result given. A selection: hits, their analogues and other compounds. The true share with any hit is near 1.1%.
SMILES,Yeast eIF2B,Yeast tox
COc1ccc(Oc2nc3c(c(=O)n(C)c(=O)n3C)n2Cc2cccc(OC)c2)cc1,4,-16
CN1C(=O)CC2(CC(=O)N(Cc3ccccc3)C2)C1=O (stereo not drawn),61*,x
NC(=S)N/N=C/c1ccc(-c2ccc(Cl)c(Cl)c2)o1,44,30*
c1ccc(CN2CCN(c3nc(N4CCOCC4)c4ccccc4n3)CC2)cc1,7,8
O=C(NC1CCCC1)c1ccc(S(=O)(=O)N2CCOCC2)cc1,x,19
Cc1nccn1-c1cc(C(C)C)c(C#N)c2nc3ccccc3n12,x,-8
CC(O)/C=C/c1ccc2ccccc2n1 (stereo not drawn),37,31*
COc1ccc(OCCCC(=O)NCC(C)C)cc1,x,0
CCOC(=O)c1c(NC=O)sc2c1CCC2,8,9
Cc1ccc(SC/C(O)=C(\C#N)c2nc3ccccc3n2C)cc1,12,-18
O=C1C(=O)c2ccc(-c3ccccc3)cc2-c2ccccc21,43,38
CCOC(=O)CSc1nc2sc3c(c2c(=O)[nH]1)CCCC3,50*,-44
CCOC(=O)Cn1c2ccc(OC)cc2c2nc3ccccc3nc21,33,-6
Cc1ccn(C(=O)c2cc3ccccc3oc2=O)n1,18,3
O=C(OCCn1cncn1)c1cc2ccccc2oc1=O,59*,-5
Clc1ccc(Nc2nc(-c3cccnc3)cs2)cc1,20,5
C/C(=C\C(=O)c1ccccc1)Nc1ccc(O)cc1,20,15
CC(C)c1ccccc1OCCNS(C)(=O)=O,-75,13
CC(=O)Oc1ccc(N2C(=O)C3C(C2=O)C2(C)C=CC3(C)O2)cc1 (stereo not drawn),39,61*
CCn1c(N)c(C(=O)NCCCOC)sc1=S,-18,7
O=C(CSc1nc(-c2ccccc2)c(-c2ccccc2)[nH]1)N1CCN(S(=O)(=O)c2ccccc2)CC1,x,13
O=C(CN1CCC(n2nnc3cc(F)ccc32)CC1)NCCc1nc2ccccc2[nH]1,x,-27
CCOc1ccc(C2C(C#N)=C(N)N3C(=C2C#N)Sc2ccccc23)cc1 (stereo not drawn),54*,0
CCCC(CCC(=O)NC1CCCCC1)C(=O)O (stereo not drawn),91*,-6
Cc1cc(C)nc(N(C#N)CCOc2ccccc2)n1,-17,-8
SMILES,Yeast eIF2B,Yeast tox
CCC(=O)Nc1ccc(Nc2ccccc2)cc1,4,8
COC(=O)C1=C(CSc2nccn2C)NC(=O)NC1c1cc(C)ccc1C (stereo not drawn),x,22
COCC(=O)Nc1c(C(=O)Nc2ccccc2OC)oc2ccccc12,10,-17
CCOCC(=O)Nc1cccc(NC(C)=O)c1,72*,0
Cn1c(N)c(C(=O)COC(=O)C2CCCCC2)c(=O)n(C)c1=O,x,5
CCOC(=O)C1=C(C)NC(SCc2cc(=O)[nH][nH]2)=C(C#N)C1c1cccs1 (stereo not drawn),56*,-6
Cc1noc(C)c1CSc1ncnc2ccccc12,-20,2
CC(C)CCN(C(=O)Nc1ccccc1)C(C)c1cccs1 (stereo not drawn),x,2
COc1cc(/C=C2\C(=O)N(CCC#N)N=C2C)c(Br)cc1OC(C)C,53*,-17
C#CCOc1ccc(Br)cc1/C=N/O,13,23
C=COCCNC(=O)C1CC(=O)N(c2ccc(C)cc2)C1 (stereo not drawn),19,21
CC(Cc1ccccc1)NC(=O)CSc1nc2nc3c(cc2c(=O)n1-c1ccccc1)COC(C)(C)C3 (stereo not drawn),-10,-3
CCc1ccc(Nc2nnc(SCc3cc(=O)n4ccsc4n3)s2)cc1,x,16
Clc1cccc(-c2nn3c(COc4ccccc4)nnc3s2)c1,56*,3
Cc1cc(=O)oc2cc(OCC(=O)N3CCCc4ccccc43)ccc12,-7,3
CCCc1cc(=O)[nH]c(SCC(=O)c2cc(C)n(C(C)COC)c2C)n1 (stereo not drawn),57*,14
COc1ccccc1CNC(=O)CN(c1ccc(C)cc1)S(=O)(=O)c1c(C)nn(C)c1C,51*,7
CC(=O)Oc1ccc2c(C)cc(=O)oc2c1,20,8
CC(=O)c1c(C)[nH]c(C(=O)COC(=O)CN(C)S(=O)(=O)c2ccc(Cl)cc2)c1C,14,0
CCC(=O)N1CCc2cc(S(=O)(=O)NC(C(=O)NCc3ccccc3)C(C)C)ccc21 (stereo not drawn),55*,3
CN1C(=O)C2(C(C#N)=C(N)Oc3c2oc(CO)cc3=O)c2ccccc21 (stereo not drawn),-9,4
Fc1ccccc1N1CCN(Cc2nc(-c3ccc(Cl)cc3Cl)no2)CC1,4,-4
CNc1nc(C)c(C(=O)OCc2ccccc2)s1,x,13
